Laboratory results reported in PubChem BioAssay.
Inconclusive results are not listed.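 The calls were made as follows, unless noted: active = viability at or below 27.92% in each of two runs, the all-compound median minus 4 SD; inconclusive = no clear call, values can overlap the other calls; inactive = the rest.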

Tests used:
[1] = OD615 S. cerevisiae growth inhibition, permissive medium, pilot counter-assay, permissive growth control for S. cerevisiae lifespan shortening project (AID 705;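 active = growth inhibition above 25% in both replicates, a cutoff set 3 SD above the mean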); conditions: OD615, 24 h, at 10 µM, hits give high values
Outline: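 System – S. cerevisiae with engineered DeaD lifespan system · Buffer or medium – SC raffinose/galactose permissive medium · Schedule – cells pre-grown 4 h, then 24 h compound exposure, 30 °C humidified · Technique – culture turbidity as optical density at 615 nm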

[2] = Restrictive medium S. cerevisiae growth inhibition, OD615, pilot screen of yeast lifespan reduction project, restrictive growth control (AID 706;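 active = growth inhibition above a set limit, 3 SD over mean compound inhibition, in both replicates, cut at about 43% in these data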;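 also: modified DeaD lifespan yeast strain shifted to restrictive glucose medium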); conditions: OD615, 48 h, at 10 µM, hits give high values
Outline: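 Material: engineered S. cerevisiae DeaD strain / Medium: glucose-based CSMM-D restrictive medium / Compound: single dose of 10 µM compound final, 0.25% DMSO / Timing: 4 h pre-incubation, 48 h exposure at 30 °C / Technique: OD615 absorbance reading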

[3] = viability gain of MRP-1-high H69AR cells under doxorubicin, pilot screen, MRP-1 activator project, CellTiter-Glo, duplicate (AID 807;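 active = viability increase at or above a cutoff of the median across tested compounds plus 3 SD, cut at about 8.5% in these data, passing the limit was not always enough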;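 also: compound pretreatment 18-22 h then 72 h combined with doxorubicin; 0% = doxorubicin alone and 100% = vehicle without doxorubicin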); conditions: H69AR viability with doxorubicin, CellTiter-Glo luminescence; at 10 µM; hits give high values
[4] = growth suppression of beta-catenin knockout HCT116, pilot screen, human colon tumor cells (AID 823;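 active = cell viability at or below a set limit in both duplicate runs, the limit being the all-compound median minus 4 SD, cut at about 23% in these data, passing the limit was not always enough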;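 also: 0% = wells killed by 20 µM Hyamine and 100% = untreated DMSO cell wells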); conditions: CellTiter-Glo, 60 h, at 10 µM, hits give low values
[5] = growth suppression of PTEN-deleted HCT116, pilot screen, cell-based, HCT116 clonal line, CellTiter-Glo (AID 824); conditions: 60 h, at 10 µM, hits give low values;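 also: 0% = 20 µM Hyamine control and 100% = vehicle cell control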
[6] = inhibitors of the yeast RAM network, pilot screen, dse1pr::URA3 reporter, 5-FOA selection (AID 869;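 active = inhibition over a set limit, the all-compound mean plus 3 SD, in both replicate runs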;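 also: 0% = DMSO wells with no growth and 100% = 10 µM 1-NA-PP1 with full growth; RAM network block rescues cells from 5-FOA so hits raise OD615 growth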); conditions: S. cerevisiae dse1pr::URA3 5-FOA growth, OD615, 2 d; at 10 µM; hits give high values; strain carries analog-sensitive mutant Cbk1 kinase
[7] = RAM signaling pathway blockade in yeast – S. cerevisiae, Pdr1DBD-CYC8 efflux-inhibited sensitized strain, primary screen (AID 1298;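 active = RAM network inhibition above 8.4% in each of two replicates, 3 SD over the compound average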;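 also: 0% = DMSO untreated cells without growth and 100% = 10 µM 1-NA-PP1 full growth; higher means more yeast growth rescued from 5-FOA killing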); conditions: S. cerevisiae cbk1-as DSE1-URA3 strain, 5-FOA growth OD615, 2 d; at 50 µM; hits give high values

CCN1C(=O)NC(c2cccnc2)C(C(=O)OC)=C1C (configuration not stated)
inactive: growth inhibition [1] -17.7% | growth inhibition [2] -5.54% | viability increase [3] -1.3% | viability [4] 99.5% | viability [5] 99.9% | inhibition [6] 0.735% | RAM network inhibition [7] 0.25%

Cc1ccc(NC(=O)NCCN2C(=O)C3C4C=CC(C4)C3C2=O)cc1 (configuration not stated)
inactive: growth inhibition [1] -8.32% | growth inhibition [2] 10.9% | viability increase [3] -0.07% | viability [4] 98% | viability [5] 102% | inhibition [6] 0.865% | RAM network inhibition [7] 1.04%

O=C(O)CCC(=O)c1ccc2c(c1)OCCO2
inactive: growth inhibition [1] -6.04% | growth inhibition [2] 8.29% | viability increase [3] -1.32% | viability [4] 101% | viability [5] 103% | inhibition [6] 1.79% | RAM network inhibition [7] -1.36%

O=C(CCSCCC(=O)NCc1cccs1)NCc1cccs1
inactive: growth inhibition [1] -5.92% | growth inhibition [2] 3.44% | viability increase [3] -1.73% | viability [4] 94.5% | viability [5] 96.3% | inhibition [6] 3.47% | RAM network inhibition [7] 2.86%

CC(=O)Nc1ccc(NC2(C)C(=O)c3ccccc3C2=O)cc1
inactive: growth inhibition [1] -0.27% | growth inhibition [2] -3.77% | viability increase [3] -1.88% | viability [4] 99.4% | viability [5] 102% | inhibition [6] 1.94% | RAM network inhibition [7] 1.23%

COC(=O)c1ccc2c(c1)N(Cc1nc(-c3cccc(C)c3)oc1C)C(=O)C1CCCN21 (configuration not stated)
inactive: growth inhibition [1] -13% | growth inhibition [2] -8.79% | viability increase [3] -2.37% | viability [4] 92% | viability [5] 84.3% | inhibition [6] 2.06% | RAM network inhibition [7] 5.71%

Cc1cc(OCCN2CCCC2)ccc1C(C)C
inactive: growth inhibition [1] -4.67% | growth inhibition [2] -1.01% | viability increase [3] -1.29% | viability [4] 89.1% | viability [5] 91.3% | inhibition [6] 2.1% | RAM network inhibition [7] 8.59%

Cc1[nH]c2ccccc2c1CCC(N)=O
inactive: growth inhibition [1] -0.405% | growth inhibition [2] 3.01% | viability increase [3] -1.34% | viability [4] 101% | viability [5] 96.2% | inhibition [6] 1.92% | RAM network inhibition [7] 3.67%

CCN1CCN(CCCNC(=O)Cn2cc3c(n2)CCCC3)CC1
inactive: growth inhibition [1] -5.34% | growth inhibition [2] 0.355% | viability increase [3] -1.2% | viability [4] 108% | viability [5] 97.2% | inhibition [6] 0.945% | RAM network inhibition [7] 0.76%

CCOC(=O)C(C)c1nn(C)c(=O)c2ccccc12 (configuration not stated)
inactive: growth inhibition [1] -3.15% | growth inhibition [2] -5.69% | viability increase [3] -2.34% | viability [4] 97.4% | viability [5] 92.7% | inhibition [6] 1.42% | RAM network inhibition [7] 1.72%

Nc1ccc(C(=O)c2ccc3c(c2)OCCO3)cc1N
inactive: growth inhibition [1] 4.75% | growth inhibition [2] 6.96% | viability increase [3] -6.58% | viability [4] 102% | viability [5] 97.5% | inhibition [6] 0.375% | RAM network inhibition [7] 4.41%

Cc1cccc(-c2nc(CS(=O)CC(=O)N3CCCCC3)c(C)o2)c1 (configuration not stated)
inactive: growth inhibition [1] -8.38% | growth inhibition [2] -15.3% | viability increase [3] -0.7% | viability [4] 101% | viability [5] 92.3% | inhibition [6] 0.205% | RAM network inhibition [7] 3.41%

CS(=O)(=O)N(CC(=O)NCc1ccco1)c1ccc(Cl)c(C(F)(F)F)c1
inactive: growth inhibition [1] -19% | growth inhibition [2] -22.3% | viability increase [3] -3.58% | viability [4] 92.8% | viability [5] 88.2% | inhibition [6] 0.705% | RAM network inhibition [7] 7.07%

CC1CC(C)CN(CCCNC(=O)CNC(=O)Cn2ccc3ccccc3c2=O)C1 (configuration not stated)
inactive: growth inhibition [1] -3% | growth inhibition [2] -19.7% | viability increase [3] -0.78% | viability [4] 104% | viability [5] 98.9% | inhibition [6] 0.76% | RAM network inhibition [7] 2.22%

CCCNC(=O)N1CCN(c2nc(C(C)C)c3c(c2C#N)CC(C)(C)OC3)CC1
inactive: growth inhibition [1] -12.9% | growth inhibition [2] -6.2% | viability increase [3] 2.34% | viability [4] 68.8% | viability [5] 61.5% | inhibition [6] 2.17% | RAM network inhibition [7] 8.42%

CCn1c(-c2ccccc2O)n[nH]c1=S
inactive: growth inhibition [1] 1.96% | growth inhibition [2] 25.6% | viability increase [3] -0.52% | viability [4] 93.7% | viability [5] 95.4% | inhibition [6] -0.54% | RAM network inhibition [7] 0.81%

O=C1CCc2cc(S(=O)(=O)NC(Cc3ccccc3)C(=O)NC3CCCC3)ccc2N1 (configuration not stated)
inactive: growth inhibition [1] -11.3% | growth inhibition [2] -9.16% | viability increase [3] -0.35% | viability [4] 96.8% | viability [5] 98.8% | inhibition [6] 1.86% | RAM network inhibition [7] 0.41%

COCCCNC(=O)c1c(F)c(F)c(F)c(F)c1F
inactive: growth inhibition [1] -11.2% | growth inhibition [2] -2.95% | viability increase [3] -1.94% | viability [4] 95.7% | viability [5] 92.9% | inhibition [6] 0.09% | RAM network inhibition [7] -0.98%

CCOC(=O)c1ccc(N2CSC3=C(C#N)C(c4ccc(OC)cc4OC)CC(=O)N3C2)cc1 (configuration not stated)
inactive: growth inhibition [1] 6.21% | growth inhibition [2] 24.4% | viability increase [3] -4.16% | viability [4] 92.3% | viability [5] 93.2% | inhibition [6] 2.44% | RAM network inhibition [7] 1.72%

COc1cccc(N2C(=O)C3CCCN3C2c2ccc(Cl)cc2)c1 (configuration not stated)
inactive: growth inhibition [1] 3.31% | growth inhibition [2] 17.5% | viability increase [3] -2.51% | viability [4] 95.2% | viability [5] 87% | inhibition [6] 1.21% | RAM network inhibition [7] 2.53%

COC(=O)c1cc(OC)c(OC)cc1NC(=O)c1c(-c2ccccc2Cl)noc1C
inactive: growth inhibition [1] 5.77% | growth inhibition [2] -2.39% | viability increase [3] -5.69% | viability [4] 66.3% | viability [5] 60.2% | inhibition [6] 1.68% | RAM network inhibition [7] 4.85%

COCc1cc(=O)n2c(-c3ccc(C)cc3)n[nH]c2n1
inactive: growth inhibition [1] -9.25% | growth inhibition [2] 6.96% | viability increase [3] -0.72% | viability [4] 95.8% | viability [5] 92.1% | inhibition [6] 2.2% | RAM network inhibition [7] 1.28%

CCOC(=O)N1CCN(C(=O)NC23CC4CC(CC(C4)C2)C3)CC1
inactive: growth inhibition [1] -2.78% | growth inhibition [2] -5.79% | viability increase [3] -2.4% | viability [4] 95.7% | viability [5] 92.1% | inhibition [6] 2.83% | RAM network inhibition [7] 3.57%

CC(C)Cc1nnc(NC(=O)CCN2C(=O)c3ccccc3C2=O)s1
inactive: growth inhibition [1] 5.23% | growth inhibition [2] 16% | viability increase [3] 0.42% | viability [4] 106% | viability [5] 98.4% | inhibition [6] 1.21% | RAM network inhibition [7] 9.47%

O=C1CC(Nc2ccc(N3CCOCC3)cc2)C(=O)N1c1ccccc1F (configuration not stated)
inactive: growth inhibition [1] 1.41% | growth inhibition [2] -5.97% | viability increase [3] -2.99% | viability [4] 110% | viability [5] 105% | inhibition [6] 1.53% | RAM network inhibition [7] 5.38%

CCCCn1c(CCNC(=O)CCC)nc2ccccc21
inactive: growth inhibition [1] -9.84% | growth inhibition [2] 4.55% | viability increase [3] -0.74% | viability [4] 99.1% | viability [5] 108% | inhibition [6] 2.43% | RAM network inhibition [7] -0.53%

C=CCC(=O)OCC(=O)Nc1ccc(Oc2ccccc2)cc1
inactive: growth inhibition [1] 6.73% | growth inhibition [2] 5% | viability increase [3] -5.15% | viability [4] 94.2% | viability [5] 94.1% | inhibition [6] -0.25% | RAM network inhibition [7] -0.31%

Cn1cc(SCC(=O)NCC2CCCO2)c2ccccc21 (configuration not stated)
inactive: growth inhibition [1] -3.53% | growth inhibition [2] 2.04% | viability increase [3] -2.67% | viability [4] 94.9% | viability [5] 93.2% | inhibition [6] 1.21% | RAM network inhibition [7] 0.31%

O=S(=O)(Nc1ccc(O)cc1)c1cccc2cccnc12
inactive: growth inhibition [1] -1.12% | growth inhibition [2] -4.81% | viability increase [3] -1.95% | viability [4] 93.9% | viability [5] 87% | inhibition [6] 2.25% | RAM network inhibition [7] 0.83%

O=C(OCn1nnc2ccccc2c1=O)c1cccs1
inactive: growth inhibition [1] -7.72% | growth inhibition [2] 2.16% | viability increase [3] -0.21% | viability [4] 103% | viability [5] 95.9% | inhibition [6] 0.24% | RAM network inhibition [7] 3.6%

CC1CCN(c2nc(-c3ccco3)c3c(c2C#N)CC(C)(C)OC3)CC1
inactive: growth inhibition [1] -15% | growth inhibition [2] -3.74% | viability increase [3] -6.85% | viability [4] 90.8% | viability [5] 89.6% | inhibition [6] 0.175% | RAM network inhibition [7] 0.92%

C=CCn1c(SCC(=O)Nc2cc(C)nn2-c2ccccc2)nnc1C1CCCCC1
inactive: growth inhibition [1] -7.09% | growth inhibition [2] -6.5% | viability increase [3] -1.14% | viability [4] 90.8% | viability [5] 94.3% | inhibition [6] 0.165% | RAM network inhibition [7] 3.38%

COc1ccc(OC)c(C2NC(=O)NC(C)=C2C(=O)Nc2ccc(C)cc2C)c1 (configuration not stated)
inactive: growth inhibition [1] -7.68% | growth inhibition [2] 4.14% | viability increase [3] 0.67% | viability [4] 101% | viability [5] 100% | inhibition [6] 1.77% | RAM network inhibition [7] 2.4%

Cc1nn(CCCC(=O)N2CCc3ccccc3C2)c(=O)c2cc3sccc3n12
inactive: growth inhibition [1] -4.89% | growth inhibition [2] -14.2% | viability increase [3] -1.17% | viability [4] 97% | viability [5] 88.1% | inhibition [6] 1.39% | RAM network inhibition [7] 0.42%

C=CCn1c(=N)c(C(=O)OCC)cc2c(=O)n3cc(C)ccc3nc21
inactive: growth inhibition [1] 1.62% | growth inhibition [2] 0.61% | viability increase [3] -1.79% | viability [4] 87% | viability [5] 87.4% | inhibition [6] 1.7% | RAM network inhibition [7] 3.98%

COCCNC(=O)Cn1cnc2sc(C)c(S(=O)(=O)N3CCC(C)CC3)c2c1=O
inactive: growth inhibition [1] -5.23% | growth inhibition [2] -3.64% | viability increase [3] 0.05% | viability [4] 100% | viability [5] 100% | inhibition [6] 1.68% | RAM network inhibition [7] 5.34%
